According to PMC6474797 (ACS chemical biology, 2019):

Assays:
[1] = with PLAC–PEG polymer, compared with PPD colloids; cited from earlier work
[2] = Critical aggregation concentration; format: physicochemical
Procedure, shortened: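 Colloids were formulated in PBS with 0.01% UP80 and 10 μM of a cholesteryl BODIPY FRET pair (FL C12 donor, 542/563 C11 acceptor; 0.875:0.125) added to the drug stock. They were diluted 10-fold into PBS or serum media and read by fluorescence (excitation 490 nm, acceptor emission 575 nm). Dye-free comparison was by DLS scattering intensity (830 nm laser, 158° detector).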

| measured CAC with or without BODIPY dyes ([2]; PBS, fluorescence versus light scattering methods) | critical aggregation concentration (CAC) ([2]; protein-free media, light scattering (Figure S3)) | critical aggregation concentration (CAC) ([2]; serum-containing media, colloids with 10 μM BODIPY FRET pair, 0.01% UP80, diluted 10-fold, fluorescence intensity) | Structure (SMILES) | drug loading [1] |
| --- | --- | --- | --- | --- |
|  |  |  | CC(=O)O[C@@]12CO[C@@H]1C[C@H](O)[C@@]1(C)C(=O)[C@H](O)C3=C(C)[C@@H](OC(=O)[C@H](O)[C@@H](NC(=O)OC(C)(C)C)c4ccccc4)C[C@@](O)([C@@H](OC(=O)c4ccccc4)[C@H]21)C3(C)C [docetaxel] | significantly lower drug loading |
| no difference | low micromolar | increased with serum content | C[C@]12CC[C@@H]3c4ccc(O)cc4C[C@@H](CCCCCCCCC[S+]([O-])CCCC(F)(F)C(F)(F)F)[C@H]3[C@@H]1CC[C@@H]2O (stereo partly shown) [fulvestrant] |  |
